{"source": "ChEMBL document CHEMBL1150160", "about": "“New scalarane class sesterterpenes from an Indonesian sponge, Phyllospongia sp” (2002)", "data": [{"system": "KB", "experiment": "Cytotoxicity against human KB cells at 10 ug/mL", "type": "functional", "method_in_brief": "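KB cell growth was measured in the presence of test material at 10 μg/mL. Values are given as percent inhibition of growth.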", "units": {"inhibition at 10 µg/mL": "%"}, "values": [{"molecule": "CO[C@](C(=O)O[C@H]1C[C@H]2[C@]3(C)CC[C@H]4C(C)(C)CCC[C@]4(C)[C@H]3C[C@H](OC(C)=O)[C@]2(C)[C@@H](C=O)[C@@H]1C(C)=O)(c1ccccc1)C(F)(F)F", "inhibition at 10 µg/mL": 30}, {"molecule": "CC(=O)O[C@H]1C[C@@H]2[C@@]3(C)CCCC(C)(C)[C@@H]3CC[C@@]2(C)[C@@H]2C[C@H](O)[C@@H]3[C@H]([C@H](O)O[C@H]3C)[C@@]12C", "inhibition at 10 µg/mL": 30}, {"molecule": "CO[C@@H]1O[C@@H](C)[C@H]2[C@H]1[C@@]1(C)[C@@H](OC(C)=O)C[C@@H]3[C@@]4(C)CCCC(C)(C)[C@@H]4CC[C@@]3(C)[C@@H]1C[C@@H]2O", "inhibition at 10 µg/mL": 30}, {"molecule": "CC[C@@]1(C)CCC[C@]2(C)[C@H]3C[C@H](OC(C)=O)[C@]4(C)[C@H]5[C@@H](OC)O[C@@H](C)[C@@H]5[C@@H](O)C[C@H]4[C@]3(C)CC[C@@H]12", "inhibition at 10 µg/mL": 30}, {"molecule": "CC(=O)O[C@H]1C[C@H]2[C@@](C)(CC[C@H]3C(C)(C)CCC[C@]23C)[C@@H]2C[C@H](O)[C@@H](C(C)=O)C[C@]21C", "inhibition at 10 µg/mL": 30}, {"molecule": "CC[C@@]1(C)CCC[C@]2(C)[C@H]3C[C@H](OC(C)=O)[C@]4(C)C[C@H](C(C)=O)[C@@H](O)C[C@H]4[C@]3(C)CC[C@@H]12", "inhibition at 10 µg/mL": 30}, {"molecule": "CC(=O)O[C@H]1C[C@H]2[C@]3(C)CC[C@H]4C(C)(C)CCC[C@]4(C)[C@H]3C[C@H](OC(C)=O)[C@]2(C)[C@@H](C=O)[C@@H]1C(C)=O", "inhibition at 10 µg/mL": 30}, {"molecule": "CO[C@H]1O[C@@H](C)[C@H]2[C@H]1[C@@]1(C)[C@@H](OC(C)=O)C[C@@H]3[C@@]4(C)CCCC(C)(C)[C@@H]4CC[C@@]3(C)[C@@H]1C[C@@H]2O", "inhibition at 10 µg/mL": 30}, {"molecule": "CC[C@@]1(C)CCC[C@]2(C)[C@H]3C[C@H](OC(C)=O)[C@]4(C)[C@@H](C=O)[C@H](C(C)=O)[C@@H](O)C[C@H]4[C@]3(C)CC[C@@H]12", "inhibition at 10 µg/mL": 30}, {"molecule": "CC[C@@]1(C)CCC[C@]2(C)[C@H]3C[C@H](OC(C)=O)[C@]4(C)[C@@H]5[C@H]([C@H](C)O[C@H]5O)[C@@H](O)C[C@H]4[C@]3(C)CC[C@@H]12", "inhibition at 10 µg/mL": 30}, {"molecule": "CO[C@@H]1O[C@](C)(OC)[C@H]2[C@H]1[C@@]1(C)[C@@H](OC(C)=O)C[C@@H]3[C@@]4(C)CCCC(C)(C)[C@@H]4CC[C@@]3(C)[C@@H]1C[C@@H]2O", "inhibition at 10 µg/mL": 30}, {"molecule": "CO[C@@](C(=O)O[C@H]1C[C@H]2[C@]3(C)CC[C@H]4C(C)(C)CCC[C@]4(C)[C@H]3C[C@H](OC(C)=O)[C@]2(C)[C@@H](C=O)[C@@H]1C(C)=O)(c1ccccc1)C(F)(F)F", "inhibition at 10 µg/mL": 30}, {"molecule": "CC(=O)O[C@@H]1O[C@@H](C)[C@H]2[C@H]1[C@@]1(C)[C@@H](OC(C)=O)C[C@@H]3[C@@]4(C)CCCC(C)(C)[C@@H]4CC[C@@]3(C)[C@@H]1C[C@@H]2OC(C)=O", "inhibition at 10 µg/mL": 30}, {"molecule": "CC[C@@]1(C)CCC[C@]2(C)[C@H]3C[C@H](OC(C)=O)[C@]4(C)[C@H]5[C@H](OC)O[C@@H](C)[C@@H]5[C@@H](O)C[C@H]4[C@]3(C)CC[C@@H]12", "inhibition at 10 µg/mL": 30}, {"molecule": "CC(=O)O[C@H]1C[C@@H]2[C@@]3(C)CCCC(C)(C)[C@@H]3CC[C@@]2(C)[C@@H]2C[C@H](O)[C@@H](C(C)=O)[C@H](C=O)[C@@]12C", "inhibition at 10 µg/mL": 30}, {"molecule": "CC(=O)O[C@H]1C[C@@H]2[C@@]3(C)CCCC(C)(C)[C@@H]3CC[C@@]2(C)[C@@H]2C[C@H](O)[C@@H](C(C)=O)[C@H](O)[C@@]12C", "inhibition at 10 µg/mL": 30}]}]}
